Here are results for two compounds from ChEMBL document CHEMBL3259761, “Myrotheciumones: bicyclic cytotoxic lactones isolated from an endophytic fungus of Ajuga decumbens” (Bioorg Med Chem Lett, 2014).

For assay [1], the system named is HepG2. The experiment in a line: Induction of apoptosis in human HepG2 cells assessed as caspase 3 activity at 4 uM at 12 hrs by Ac-DEVD-pNA-based colorimetric assay relative to control. The class given is functional. Put shortly:
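HepG2 cells were treated at 4 µM for 0, 3, 6 and 12 h. Caspase-3 activity was measured colorimetrically as conversion of Ac-DEVD-pNA to p-nitroaniline, using a Biovision kit per the manufacturer's protocol. Activity was expressed as fold over control.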

Assay [2] can be described thus: Cytotoxicity against human HL7702 cells after 48 hrs by MTT assay. To be noted: L02, 48 h. The assay is classed as cell-based. Put shortly:
(§1)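 Cell lines: HepG2, A549 and MCF-7 from ATCC; SMMC-7721 hepatocellular carcinoma and QSG-7701 and HL-7702 normal human hepatocyte lines from the Type Culture Collection of the Chinese Academy of Sciences, Shanghai. Each line was exposed to compound and growth inhibition was scored; IC50 values reported as mean ± deviation.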
In general terms: Tetrazolium assays rely on reduction of a dye to a coloured formazan, in cell work by metabolically active cells.

Assay [3] can be described thus: Cytotoxicity against human QSG7701 cells after 48 hrs by MTT assay. The assay is classed as cell-based. Conditions: QSG7701, 48 h. Put shortly:
as §1

Assay [4] has as its system SMMC-7721. The experiment in a line: Cytotoxicity against human SMMC7721 cells after 48 hrs by MTT assay. The class given is functional, cell-based. Conditions: SMMC-7721, 48 h. An outline of the steps: as §1
Assay [5] concerns HepG2. The experiment in a line: Induction of apoptosis in human HepG2 cells assessed as cytochrome c release from mitochondria at 4 uM after 12 hrs by immunofluorescence analysis relative to control. The assay is classed as functional, cell-based. An outline of the steps:
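HepG2 cells were treated at 4 µM for 12 h, then assessed for cytochrome c release from mitochondria.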

In assay [6] the test system is A549. Put plainly: Cytotoxicity against human A549 cells after 48 hrs by MTT assay. The class given is functional, cell-based. To be noted: A549, 48 h. An outline of the steps:
as §1

In assay [7] the test system is MCF7. Put plainly: Cytotoxicity against human MCF7 cells after 48 hrs by MTT assay. The class given is functional, cell-based. Conditions: MCF7, 48 h. An outline of the steps: as §1
Assay [8] has as its system HepG2. The experiment in a line: Cytotoxicity against human HepG2 cells after 48 hrs by MTT assay. The class given is functional, cell-based. Conditions: HepG2, 48 h. Put shortly:
as §1

The subject of assay [9] is HepG2. The experiment in a line: Induction of apoptosis in human HepG2 cells assessed as PARP cleavage after 8 hrs by Western blotting. The class given is functional, cell-based. Put shortly: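 HepG2 cells were treated either at 5, 10 and 20 µM for 8 h, or at 4 µM for 0, 3, 6 or 12 h. PARP cleavage was then assessed.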
A general note: Immunoblotting shows a protein as a band on a membrane.

In assay [10] the test system is HepG2. The experiment in a line: Cytotoxicity against human HepG2 cells at 100 uM after 48 hrs by MTT assay. The assay is classed as functional, cell-based.
For assay [11], the system named is SMMC-7721. The experiment in a line: Cytotoxicity against human SMMC7721 cells at 100 uM after 48 hrs by MTT assay. The assay is classed as functional, cell-based.
The subject of assay [12] is A549. The experiment in a line: Cytotoxicity against human A549 cells at 100 uM after 48 hrs by MTT assay. The assay is classed as functional, cell-based.
The subject of assay [13] is MCF7. Put plainly: Cytotoxicity against human MCF7 cells at 100 uM after 48 hrs by MTT assay. The class given is functional, cell-based.

Activity calls are given as the source filed them. The rule behind the calls is not given here.

One may read the IC50 as the concentration that inhibits the measured activity by half. A low value points to greater potency in that assay. On to `C[C@@H]1[C@@H]2CC(=O)O[C@@H]2C[C@]1(C)O`, for which, in [1], the “fold change (FC)” value was found to be 6. The IC50 amounted to 20.7 µM in [2]; 16.3 µM in [3]; 6.56 µM in [4]; 5.88 µM in assay [6]; 7.56 µM in assay [7]; 5.36 µM in [8]. Also, the result in assay [5] was Active. Further, the Activity result in assay [9] is “Dose-dependent effect”.

As to `C[C@@H]1[C@@H]2C(=O)O[C@@H]2C[C@]1(C)O`, the outcome in [10], in assay [11], in [12] and in assay [13] was inactive.
